Where “and” joins values, the source holds several entries; their conditions need not be identical. Identical values can stand only once. Peptide text beside a SMILES is read from it. * marks the point of attachment. Cbz = O=C(OCc1ccccc1)*; CH2F = FC*
Assays:
Type in all cases: biochemical
caspase-8 = caspase-8 (Homo sapiens, UniProt Q14790); assay: In vitro inhibition assay, caspase-8; details: IC50, caspase-8, 0.25 activity units/μL, 200 μM Ac-LEHD-AMC substrate
caspase-6 = target: T1, caspase-6 (Homo sapiens, UniProt P55212); assay: In vitro inhibition assay, caspase-6
T1 sequence (P55212 24-179 limits assumed): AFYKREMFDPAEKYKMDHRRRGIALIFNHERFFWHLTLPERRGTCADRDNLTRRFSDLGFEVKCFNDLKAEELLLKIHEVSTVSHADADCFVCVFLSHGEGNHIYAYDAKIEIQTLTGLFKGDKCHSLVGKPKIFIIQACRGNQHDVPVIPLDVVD
T1 sequence (P55212 194-293 limits assumed): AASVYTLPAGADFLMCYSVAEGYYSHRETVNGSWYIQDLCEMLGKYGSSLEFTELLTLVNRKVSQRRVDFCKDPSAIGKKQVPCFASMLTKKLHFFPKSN
In short: (§1)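 Recombinant caspase at 0.25 activity units/µL in pH 7 PIPES buffer (100 mM NaCl, 10 mM DTT, 1 mM EDTA, 0.1% CHAPS, 10% sucrose). Saturating AMC substrate: Ac-WEHD 200 µM (caspase-1, -5) or 1000 µM (-4, -11); Ac-DEVD 100 µM (-3, -6, -7), or 25 µM for -3/-7 with a pan-caspase FMK inhibitor. Fluorescence read every 5 min. Background-subtracted linear rates normalised to no-inhibitor; three runs pooled and fitted to Y=100/(1+X/IC50).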

caspase-7 = target: T2, caspase-7 (Homo sapiens, UniProt P55210); assay: In vitro inhibition assay, caspase-7
T2 sequence (P55210 24-198 limits assumed): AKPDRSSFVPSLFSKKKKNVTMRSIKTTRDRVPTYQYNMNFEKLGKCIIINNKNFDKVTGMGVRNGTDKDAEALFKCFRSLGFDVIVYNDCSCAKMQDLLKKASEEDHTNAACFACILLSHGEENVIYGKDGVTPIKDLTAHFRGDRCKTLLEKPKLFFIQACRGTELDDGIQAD
T2 sequence (P55210 207-303 limits assumed): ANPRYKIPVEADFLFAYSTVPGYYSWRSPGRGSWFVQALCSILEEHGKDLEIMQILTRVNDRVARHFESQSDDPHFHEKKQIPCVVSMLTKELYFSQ
In short: as §1

caspase-9 = target: T3, caspase-9 (Homo sapiens, UniProt P55211); assay: In vitro inhibition assay, caspase-9; details: IC50, caspase-9 (different preparation), 1 activity unit/μL, 200 μM Ac-LEHD-AMC substrate
T3 sequence (P55211 1-315 limits assumed): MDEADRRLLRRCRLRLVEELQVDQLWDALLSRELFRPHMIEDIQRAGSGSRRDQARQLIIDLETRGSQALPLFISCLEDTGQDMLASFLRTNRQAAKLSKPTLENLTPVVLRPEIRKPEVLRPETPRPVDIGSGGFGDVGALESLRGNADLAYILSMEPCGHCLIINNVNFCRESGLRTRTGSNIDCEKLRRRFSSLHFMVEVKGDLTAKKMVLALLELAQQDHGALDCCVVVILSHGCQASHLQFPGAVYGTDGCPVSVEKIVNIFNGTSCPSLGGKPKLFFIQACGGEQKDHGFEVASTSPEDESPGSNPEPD
T3 sequence (P55211 331-416 limits assumed): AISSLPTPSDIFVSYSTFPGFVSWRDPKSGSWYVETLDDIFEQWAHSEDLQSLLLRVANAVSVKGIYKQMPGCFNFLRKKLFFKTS

caspase-10 = target: T4, caspase-10 (Homo sapiens, UniProt Q92851); assay: In vitro inhibition assay, caspase-10; details: IC50, caspase-10, 0.25 activity units/μL, 200 μM Ac-LEHD-AMC substrate
T4 sequence (Q92851 220-415 limits assumed): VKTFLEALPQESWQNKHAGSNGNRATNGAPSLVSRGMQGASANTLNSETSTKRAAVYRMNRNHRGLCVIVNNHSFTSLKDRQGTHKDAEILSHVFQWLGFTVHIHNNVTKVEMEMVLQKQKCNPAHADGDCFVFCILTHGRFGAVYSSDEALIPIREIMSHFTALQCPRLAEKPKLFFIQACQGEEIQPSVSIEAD
T4 sequence (Q92851 416-521 limits assumed): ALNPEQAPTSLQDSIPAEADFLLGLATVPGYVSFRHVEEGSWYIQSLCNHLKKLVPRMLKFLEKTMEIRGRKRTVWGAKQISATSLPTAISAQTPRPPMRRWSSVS

caspase-3 = target: T5, caspase-3 (Homo sapiens, UniProt P42574); assay: In vitro inhibition assay, caspase-3
T5 sequence (P42574 29-175 limits assumed): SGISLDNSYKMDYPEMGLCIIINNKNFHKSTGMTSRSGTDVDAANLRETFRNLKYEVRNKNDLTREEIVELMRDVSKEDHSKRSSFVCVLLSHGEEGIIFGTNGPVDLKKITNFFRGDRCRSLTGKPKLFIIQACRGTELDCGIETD
T5 sequence (P42574 176-277 limits assumed): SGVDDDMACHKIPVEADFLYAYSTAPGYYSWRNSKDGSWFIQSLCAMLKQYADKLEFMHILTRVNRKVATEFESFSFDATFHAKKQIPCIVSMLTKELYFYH
In short: as §1

caspase-1 = target: T6, caspase-1 (Homo sapiens, UniProt P29466); assay: In vitro inhibition assay, caspase-1
T6 sequence (P29466 120-297 limits assumed): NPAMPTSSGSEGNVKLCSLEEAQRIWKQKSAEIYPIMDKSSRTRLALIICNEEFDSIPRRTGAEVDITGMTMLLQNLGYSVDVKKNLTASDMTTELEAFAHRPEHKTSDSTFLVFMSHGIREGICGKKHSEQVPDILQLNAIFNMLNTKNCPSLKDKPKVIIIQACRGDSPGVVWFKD
T6 sequence (P29466 317-404 limits assumed): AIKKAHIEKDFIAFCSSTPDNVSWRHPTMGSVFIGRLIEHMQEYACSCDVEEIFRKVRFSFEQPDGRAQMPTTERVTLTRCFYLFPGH
In short: as §1

caspase-5 = target: T7, caspase-5 (Homo sapiens, UniProt P51878); assay: In vitro inhibition assay, caspase-5
T7 sequence (P51878 137-327 limits assumed): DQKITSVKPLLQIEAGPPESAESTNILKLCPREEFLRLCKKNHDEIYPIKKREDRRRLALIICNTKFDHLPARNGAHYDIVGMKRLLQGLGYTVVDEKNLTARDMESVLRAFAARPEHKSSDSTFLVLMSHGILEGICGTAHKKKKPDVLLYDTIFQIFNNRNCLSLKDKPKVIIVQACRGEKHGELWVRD
T7 sequence (P51878 347-434 limits assumed): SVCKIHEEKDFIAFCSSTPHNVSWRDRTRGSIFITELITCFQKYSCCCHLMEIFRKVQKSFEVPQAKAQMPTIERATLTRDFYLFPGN
In short: as §1

caspase-4 = target: T8, caspase-4 (Homo sapiens, UniProt P49662); assay: In vitro inhibition assay, caspase-4
T8 sequence (P49662 81-270 limits assumed): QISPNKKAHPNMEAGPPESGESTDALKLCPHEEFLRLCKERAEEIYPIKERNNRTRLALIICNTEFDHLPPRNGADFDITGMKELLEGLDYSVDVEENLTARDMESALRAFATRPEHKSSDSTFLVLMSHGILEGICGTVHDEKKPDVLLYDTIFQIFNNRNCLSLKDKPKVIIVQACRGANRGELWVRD
T8 sequence (P49662 290-377 limits assumed): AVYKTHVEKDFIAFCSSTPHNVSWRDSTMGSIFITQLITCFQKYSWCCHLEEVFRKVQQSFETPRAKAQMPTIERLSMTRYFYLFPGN
In short: as §1

caspase-11 = target: T9, caspase-11 (Mus musculus, UniProt P70343); assay: In vitro inhibition assay, caspase-11
T9 sequence (P70343 81-266 limits assumed): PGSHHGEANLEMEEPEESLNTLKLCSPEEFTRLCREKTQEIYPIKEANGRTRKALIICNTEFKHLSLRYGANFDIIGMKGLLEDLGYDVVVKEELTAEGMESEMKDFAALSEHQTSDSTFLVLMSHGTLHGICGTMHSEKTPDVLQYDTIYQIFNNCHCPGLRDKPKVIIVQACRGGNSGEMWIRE
T9 sequence (P70343 286-373 limits assumed): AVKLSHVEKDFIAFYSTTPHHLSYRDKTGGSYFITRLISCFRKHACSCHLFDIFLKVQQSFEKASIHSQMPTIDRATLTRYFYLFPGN
In short: as §1

Chain of caspase-8 (Q14790 217-374 limits assumed): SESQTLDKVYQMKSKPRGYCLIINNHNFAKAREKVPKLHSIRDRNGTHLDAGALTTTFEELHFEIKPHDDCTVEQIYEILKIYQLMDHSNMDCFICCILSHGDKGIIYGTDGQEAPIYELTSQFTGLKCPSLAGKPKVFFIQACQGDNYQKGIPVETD
Chain of caspase-8 (Q14790 385-479 limits assumed): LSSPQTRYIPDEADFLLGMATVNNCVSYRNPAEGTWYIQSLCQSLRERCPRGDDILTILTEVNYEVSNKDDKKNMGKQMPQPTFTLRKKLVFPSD

Row | SMILES | IC50 (caspase-8) | IC50 (caspase-6) | IC50 (caspase-7) | IC50 (caspase-9) | IC50 (caspase-10) | IC50 (caspase-3) | IC50 (caspase-1) | IC50 (caspase-5) | IC50 (caspase-4) | IC50 (caspase-11)
1 | COC(=O)CC[C@H](NC(=O)[C@H](CC(C)C)NC(=O)OCc1ccccc1)C(=O)N[C@@H](Cc1c[nH]cn1)C(=O)N[C@@H](CC(=O)OC)C(=O)CF [z-LEHD-FMK] (Cbz-LE(OMe)HD(OMe)-CH2F) | 0.07 ± 0.01 µM | 0.11 ± 0.06 µM | 3.9 ± 0.29 µM | 1.5 µM and 1.58 µM | 3.59 ± 1.27 µM | 1.07 ± 0.18 µM | 0.82 ± 0.13 µM | 2.31 ± 0.31 µM | – | –
2 | CC[C@H](C)[C@H](NC(=O)OCc1ccccc1)C(=O)N[C@@H](CCC(=O)OC)C(=O)N[C@H](C(=O)N[C@@H](CC(=O)OC)C(=O)CF)[C@@H](C)O [z-IETD-FMK] (Cbz-IE(OMe)TD(OMe)-CH2F) | 0.35 ± 0.1 µM | 0.06 ± 0.04 µM | 2.63 ± 0.54 µM | 3.7 µM and 3.65 µM | 5.76 ± 1.1 µM | 1.88 ± 0.26 µM | 5.72 ± 0.47 µM | 19.9 ± 1.19 µM | – | –
3 | CCO[C@@H]1OC(=O)C[C@@H]1NC(=O)[C@@H]1CCCN1C(=O)[C@@H](NC(=O)c1ccc(N)c(Cl)c1)C(C)(C)C [VX-765, (S)-1-((S)-2-{[1-(4-amino-3-chloro-phenyl)-methanoyl]-amino}-3,3-dimethyl-butanoyl)-pyrrolidine-2-carboxylic acid ((2R,3S)-2-ethoxy-5-oxo-tetrahydro-furan-3-yl)-amide] | 1 µM and 1.02 µM | > 100 µM | > 100 µM | 4 µM and 4.01 µM | 42 µM and 42.3 µM | > 100 µM | 0.53 ± 0.09 µM | 19.5 ± 1.37 µM | 30.1 ± 2.67 µM | 81 ± 2.77 µM
